In ChEMBL document CHEMBL1138785, “Stereoselective synthesis of sugar-modified enyne analogues of adenosine and uridine. Interaction with S-adenosyl-L-homocysteine hydrolase and antiviral and cytotoxic effects” (J Med Chem, 2004):

Tests used:
[1] = test system: Human immunodeficiency virus 2; experiment: Inhibition concentration required to inhibit ROD strain was determined by MT-4/MTT assay; type: functional, organism-based
In short: (§1)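 MT-4 cells infected with HIV-1 (strain IIIB) or HIV-2 (strain ROD), with viability read by MTT. The read-out is the 50% inhibitory concentration (IC50). CC50 was measured in MT-4 cells, and the selectivity index was calculated as CC50/IC50.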

HeLa [2] = experiment: Minimum inhibitory concentration required to inhibit Coxsackie B4 virus; type: functional; conditions: Homo sapiens
In short: (§2)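 HeLa cell cultures infected with vesicular stomatitis virus, Coxsackie B4 virus or respiratory syncytial virus. The read-out is the minimum inhibitory concentration (MIC), with compounds tested up to 100 or 700 μM.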

HeLa [3] = experiment: Minimum inhibitory concentration required to inhibit vesicular stomatitis virus; type: functional; conditions: Homo sapiens; in short: as §2
HeLa [4] = experiment: Minimum inhibitory concentration required to inhibit respiratory syncytial virus; type: functional; conditions: Homo sapiens; in short: as §2
[5] = test system: Human immunodeficiency virus 1; experiment: Inhibition concentration required to inhibit HIV-IIIB was determined by MT-4/MTT assay; type: functional, organism-based; in short: as §1
[6] = test system: Human immunodeficiency virus 1; experiment: Inhibition concentration required to inhibit HIV-1 was determined by MT-4/MTT assay; type: functional, organism-based; in short: as §1
[7] = test system: Human immunodeficiency virus 2; experiment: Inhibition concentration required to inhibit HIV-2 was determined by MT-4/MTT assay; type: functional, organism-based; in short: as §1
[8] = Minimum cytotoxic concentration was determined; conditions: human
In short: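 Human embryonic lung (HEL) cell cultures, run alongside the CMV (AD-169, Davis) and VZV (OKA, 07/1) antiviral tests. Minimum cytotoxic concentration is the lowest compound level that causes cytotoxicity.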

MT4 = experiment: Ratio of cytotoxicity to antiviral activity was determined; type: functional, Homo sapiens; in short: as §1
Adenosylhomocysteinase [9] = target: T1, Adenosylhomocysteinase (Homo sapiens, UniProt P23526); experiment: Inhibition of recombinant human placental AdoHcy hydrolase
In short: (§3)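 Recombinant enzyme (2.5 μg) preincubated with inhibitor at 0–200 μM for 0–20 min at 37 °C in 50 mM potassium phosphate, pH 7.2, 1 mM EDTA. Residual synthetic-direction activity was measured with 1 mM Ado and 1 mM Hcy for 1 min at 37 °C, stopped with HClO4, and AdoHcy quantified by reversed-phase HPLC at 258 nm. Ki and kinact came from fitting kobs = kinact[I]/(Ki+[I]).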
Target sequence in this assay (P23526 whole entry): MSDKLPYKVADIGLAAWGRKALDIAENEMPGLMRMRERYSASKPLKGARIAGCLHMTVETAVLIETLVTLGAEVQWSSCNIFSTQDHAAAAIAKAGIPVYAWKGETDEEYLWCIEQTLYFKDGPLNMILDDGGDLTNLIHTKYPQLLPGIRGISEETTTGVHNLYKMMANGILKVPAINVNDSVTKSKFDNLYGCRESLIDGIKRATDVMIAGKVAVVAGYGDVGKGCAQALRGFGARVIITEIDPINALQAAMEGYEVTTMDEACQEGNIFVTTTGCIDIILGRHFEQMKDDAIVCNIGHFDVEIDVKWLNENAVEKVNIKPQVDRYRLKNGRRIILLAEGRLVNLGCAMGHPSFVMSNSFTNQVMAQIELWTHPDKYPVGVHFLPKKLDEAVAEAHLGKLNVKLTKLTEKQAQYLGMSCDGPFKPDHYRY

Adenosylhomocysteinase [10] = target: T1, Adenosylhomocysteinase; experiment: Rate at which the compound inactivates human placental AdoHcy hydrolase enzyme was determined; type: functional; in short: as §3
Target sequence in this assay (P23526 2-432 limits assumed): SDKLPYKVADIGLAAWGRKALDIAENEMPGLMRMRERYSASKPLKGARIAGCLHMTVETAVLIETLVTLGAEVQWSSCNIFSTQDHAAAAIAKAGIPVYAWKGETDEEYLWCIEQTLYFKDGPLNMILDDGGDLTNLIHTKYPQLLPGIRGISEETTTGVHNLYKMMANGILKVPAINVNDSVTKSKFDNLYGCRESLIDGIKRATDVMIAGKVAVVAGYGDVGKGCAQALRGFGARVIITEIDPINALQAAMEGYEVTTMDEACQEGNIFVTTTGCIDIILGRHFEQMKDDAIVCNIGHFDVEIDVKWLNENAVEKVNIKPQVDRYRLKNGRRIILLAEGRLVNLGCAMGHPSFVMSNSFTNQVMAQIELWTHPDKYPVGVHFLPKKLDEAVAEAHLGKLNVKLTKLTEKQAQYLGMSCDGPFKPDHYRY

Cytomegalovirus [11] = experiment: Activity against CMV (AD-169 strain) was determined; type: functional, organism-based; conditions: Human betaherpesvirus 5
In short: (§4)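 Human embryonic lung (HEL) cell cultures infected with human cytomegalovirus, AD-169 or Davis strain. The read-out is the 50% effective concentration (EC50). Cytotoxicity was measured in the same cells as the 50% cytotoxic concentration (CC50).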

Cytomegalovirus [12] = experiment: Activity against CMV (Davis strain) was determined; type: functional, organism-based; conditions: Human betaherpesvirus 5; in short: as §4
Adenosylhomocysteinase [13] = target: T1, Adenosylhomocysteinase; experiment: Inhibition of recombinant Placental Adenosylhomocysteinase
Target sequence in this assay (P23526 whole entry): as the sequence (P23526 whole entry) above

Adenosylhomocysteinase [14] = target: T1, Adenosylhomocysteinase
Target sequence in this assay (P23526 2-432 limits assumed): as the sequence (P23526 2-432 limits assumed) above

Row | Compound | IC50 [1] [µM] | MIC (HeLa [2]) [µM] | MIC (HeLa [3]) [µM] | MIC (HeLa [4]) [µM] | IC50 [5] [µM] | IC50 [6] [µM] | IC50 [7] [µM] | MCC [8] [µM] | CC50/IC50 (MT4) | Ki (Adenosylhomocysteinase [9]) [µM] | K inact (Adenosylhomocysteinase [10]) [min⁻¹] | EC50 (Cytomegalovirus [11]) [µM] | EC50 (Cytomegalovirus [12]) [µM] | Ki (Adenosylhomocysteinase [13]) [µM] | K inact (Adenosylhomocysteinase [14]) [min⁻¹]
1 | O=c1ccn(C2O[C@H](/C=C/C#CI)[C@@H](O)[C@H]2O)c(=O)[nH]1 (some centres not stated) | 1.8 | > 100 | > 100 | > 100 | 1.8 | 1.8 | 1.8 | ≥ 50 | 3 | – | – | – | – | – | –
2 | C#C/C=C\[C@H]1OC(n2cnc3c(N)ncnc32)[C@H](O)[C@@H]1O (some centres not stated) | – | > 700 | > 700 | > 700 | – | – | – | ≥ 350 | – | – | – | – | – | – | –
3 | Nc1ncnc2c1ncn2C1O[C@H](/C=C/C#CI)[C@@H](O)[C@H]1O (some centres not stated) | 1.1 | > 100 | > 100 | > 100 | 1.1 | 1.1 | 1.1 | ≥ 50 | 7 | 118 | 1.49 | – | – | – | –
4 | C#C/C=C\[C@H]1OC(n2ccc(=O)[nH]c2=O)[C@H](O)[C@@H]1O (some centres not stated) | – | > 100 | > 100 | > 100 | – | – | – | ≥ 350 | 7 | – | – | – | – | – | –
5 | C#C/C=C/[C@H]1OC(n2cnc3c(N)ncnc32)[C@H](O)[C@@H]1O (some centres not stated) | – | > 100 | > 100 | > 100 | – | – | – | ≥ 350 | – | – | – | 50 | 30 | 0.55 | 2.57
6 | CCOC(=O)/C=C\C#C[C@H]1OC(n2cnc3c(N)ncnc32)[C@H](O)[C@@H]1O (some centres not stated) | – | – | – | – | – | – | – | ≥ 11 | – | – | – | – | – | – | –
7 | C#C/C=C/[C@H]1OC(n2ccc(=O)[nH]c2=O)[C@H](O)[C@@H]1O (some centres not stated) | – | > 700 | > 700 | > 700 | – | – | – | ≥ 350 | – | – | – | – | – | – | –
